For experiment [1], the system named is MCF7. Nature of the experiment: Antiproliferative activity against human MCF7 cells at 40 uM after 72 hrs by SRB assay. In kind it is functional, cell-based.
Experiment [2] concerns A549. The experiment is described as follows: Antiproliferative activity against human A549 cells at 40 uM after 72 hrs by SRB assay. In kind it is functional, cell-based.
The species entered for experiment [3] is Homo sapiens. The experiment is described as follows: Antiproliferative activity against human KBVIN cells at 40 uM after 72 hrs by SRB assay. Type of experiment: functional, cell-based. (The SRB assay estimates cell density from bound dye.)
In experiment [4] the test system is KB. Nature of the experiment: Antiproliferative activity against human KB cells at 40 uM after 72 hrs by SRB assay. In kind it is functional, cell-based.
In experiment [5] the test system is MDA-MB-231. Nature of the experiment: Antiproliferative activity against human MDA-MB-231 cells at 40 uM after 72 hrs by SRB assay. Type of experiment: functional, cell-based.
A short description of experiment [6]: Antiproliferative activity against human KBVIN cells after 48 hrs by SRB assay. Type of experiment: functional, cell-based. Put shortly:
(§1)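 SRB assay. Cell suspensions were seeded at 4000–12 000 cells/well in RPMI-1640 with 2 mM L-glutamine, 25 mM HEPES, 10% FBS, streptomycin and penicillin. Cells were exposed to compounds for 72 h. For the time course, cells were plated 24 h before treatment and then exposed for 24, 48 or 72 h. Cells were fixed in 10% TCA and stained with 0.04% SRB. Bound dye was dissolved in 10 mM Tris and read at 515 nm.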

Experiment [7] in a line: Antiproliferative activity against human KBVIN cells after 72 hrs by SRB assay. Type of experiment: functional, cell-based. The procedure, abridged: as §1
A short description of experiment [8]: Antiproliferative activity against human KBVIN cells after 24 hrs by SRB assay. Type of experiment: functional, cell-based. The procedure, abridged: as §1
The subject of experiment [9] is CNS carcinoma cell. Nature of the experiment: Antiproliferative activity against human CNS cancer cells at 10 to 100 nM after 48 hrs by SRB assay. Type of experiment: functional, cell-based.
In experiment [10] the test system is Leukemia cell. The experiment is described as follows: Antiproliferative activity against human leukemia cells at 10 to 100 nM after 48 hrs by SRB assay. Type of experiment: functional, cell-based.
For experiment [11], the species on record is Homo sapiens. Nature of the experiment: Antiproliferative activity against human […] cells at 10 to 100 nM after 48 hrs by SRB assay. In kind it is functional, cell-based.
The test system of experiment [12] is MDA-MB-231. Nature of the experiment: Antiproliferative activity against human MDA-MB-231 cells after 48 hrs by SRB assay. Type of experiment: functional, cell-based. The following applies: MDA-MB-231, 48 h.
The subject of experiment [13] is A549. Nature of the experiment: Antiproliferative activity against human A549 cells after 72 hrs by SRB assay. Type of experiment: functional, cell-based. The conditions noted are these: A549, 72 h. The procedure, abridged: (§2)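 Time-course: cells seeded at 4000–12 000 per well 24 h before compound exposure for 24, 48 or 72 h, as named in the line. Cells then fixed in 10% trichloroacetic acid, stained with 0.04% SRB, and dye solubilized in 10 mM Tris base read at 515 nm. […] Medium RPMI-1640 with 10% FBS.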

Experiment [14] has as its system MCF7. The experiment is described as follows: Antiproliferative activity against human MCF7 cells after 24 hrs by SRB assay. In kind it is functional, cell-based. The following applies: MCF7, 24 h.
Experiment [15] concerns A549. The experiment is described as follows: Antiproliferative activity against human A549 cells after 24 hrs by SRB assay. In kind it is functional, cell-based. The conditions noted are these: A549, 24 h. Put shortly: as §2
In experiment [16] the test system is Ovarian carcinoma cell. Nature of the experiment: Antiproliferative activity against human ovarian cancer cells at 10 to 100 nM after 48 hrs by SRB assay. In kind it is functional, cell-based.
In experiment [17] the test system is KB. Nature of the experiment: Antiproliferative activity against human KB cells after 72 hrs by SRB assay. Type of experiment: functional, cell-based.
Experiment [18] has as its system MDA-MB-231. Nature of the experiment: Antiproliferative activity against human MDA-MB-231 cells after 24 hrs by SRB assay. The following applies: MDA-MB-231, 24 h. In kind it is functional, cell-based.
In experiment [19] the test system is KB. Nature of the experiment: Antiproliferative activity against human KB cells after 24 hrs by SRB assay. Type of experiment: functional, cell-based.
Experiment [20] has as its system MCF7. Nature of the experiment: Antiproliferative activity against human MCF7 cells after 48 hrs by SRB assay. In kind it is functional, cell-based. The conditions noted are these: MCF7, 48 h.
In experiment [21] the test system is Prostatic carcinoma cell. Nature of the experiment: Antiproliferative activity against human prostate cancer cells at 10 to 100 nM after 48 hrs by SRB assay. Type of experiment: functional.
For experiment [22], the system named is KB. The experiment is described as follows: Antiproliferative activity against human KB cells after 48 hrs by SRB assay. In kind it is functional, cell-based.
The subject of experiment [23] is Melanoma cell. The experiment is described as follows: Antiproliferative activity against human melanoma cells at 10 to 100 nM after 48 hrs by SRB assay. Type of experiment: functional, cell-based.
Experiment [24] concerns MDA-MB-231. Nature of the experiment: Antiproliferative activity against human MDA-MB-231 cells after 72 hrs by SRB assay. In kind it is functional, cell-based. The conditions noted are these: MDA-MB-231, 72 h.
Experiment [25] is filed under the species Homo sapiens. Nature of the experiment: Antiproliferative activity against human non-small cell lung cancer cells at 10 to 100 nM after 48 hrs by SRB assay. In kind it is functional.
Experiment [26] concerns MCF7. The experiment is described as follows: Antiproliferative activity against human MCF7 cells after 72 hrs by SRB assay. Type of experiment: functional, cell-based. The following applies: MCF7, 72 h.
The species entered for experiment [27] is Homo sapiens. The experiment is described as follows: Antiproliferative activity against human renal cancer cells at 10 to 100 nM after 48 hrs by SRB assay. In kind it is functional, cell-based.
The test system of experiment [28] is NCI/ADR-RES. The experiment is described as follows: Antiproliferative activity against human NCI-ADR-RES cells after 48 hrs by SRB assay.
Experiment [29] deals with Breast carcinoma cell. Nature of the experiment: Antiproliferative activity against human breast cancer cells at 10 to 100 nM after 48 hrs by SRB assay. Type of experiment: functional, cell-based.
Experiment [30] concerns MDA-MB-231. The experiment is described as follows: Cell cycle arrest in human MDA-MB-231 cells assessed as accumulation at sub-G1 phase at 10 times IC50 after 48 hrs by propidium iodide staining based flow cytometry. Type of experiment: functional. The procedure, abridged: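 DMSO served as vehicle control and combretastatin A-4 at 0.1 μM as the G2/M-arrest control. Harvested cells were fixed and stained with propidium iodide plus RNase. DNA content was analysed by flow cytometry, and sub-G1 cells were counted. Each experiment was done at least twice.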
(A flow cytometer gives signals particle by particle.)

In experiment [31] the test system is A549. Nature of the experiment: Antiproliferative activity against human A549 cells after 48 hrs by SRB assay. The conditions noted are these: A549, 48 h. In kind it is functional, cell-based. Put shortly:
as §2

pIC50: −log10 of the molar value. The source made the active and inactive calls. The rule behind the calls is not given here. A value given as a limit tells only on which side of the number the result lay.

As to `C=C[C@H]1[C@H](O[C@@H]2O[C@H](CO)[C@@H](O)[C@H](O)[C@H]2OC(=O)/C=C/c2cc(OC)c(O)c(OC)c2)OC=C2C(=O)N3CCc4cc(O)c(O)cc4[C@H]3C[C@H]21`, the outcome in experiment [1], in experiment [2], in experiment [3], in experiment [4] and in [5] was inactive.

With `C=C[C@H]1[C@H](O[C@@H]2O[C@H](CO)[C@@H](O)[C@H](O)[C@H]2OC(=O)/C=C/c2cc(OC)c(O)c(OC)c2)OC=C2C(=O)N3CCc4cc(O)c(OC)cc4[C@H]3C[C@H]21`, the outcome in experiment [1], in experiment [2], in experiment [3], in [4] and in [5] was inactive.

One may read the pIC50 as the IC50 on a negative log10 scale, so that one unit is a factor of ten. The low end stands for a large IC50, the high end for a small IC50. For `CC(=O)O[C@H]1C(=O)[C@@]2(C)[C@H]([C@H](OC(=O)c3ccccc3)[C@]3(O)C[C@H](OC(=O)[C@H](O)[C@@H](NC(=O)c4ccccc4)c4ccccc4)C(C)=C1C3(C)C)[C@]1(OC(C)=O)CO[C@@H]1C[C@@H]2O` [PACLITAXEL], the pIC50 was 5.54 in [6], 5.62 in [7] and under 5.52 in experiment [8].

Take `CC[C@H]1CN2CCc3c(cc(OC)c(OC)c3O)[C@@H]2C[C@@H]1C[C@H]1NCCc2c1[nH]c1ccc(O)cc21`: the result in experiment [9], in [10], in experiment [11], in experiment [16], in experiment [21] and in experiment [23] was Active. For the same compound, the outcome in [25], in experiment [27], in experiment [28], in experiment [29] and in experiment [30] was Active. In addition, the pIC50 is 7.10 in [12]; 6.55 in experiment [13]; 6.92 in experiment [14]; 6.68 in experiment [15]; 6.68 in [17]; 7.22 in experiment [18]. Besides, the pIC50 in experiment [19] was 7.05; in experiment [20], 6.80; in experiment [22], 6.82; in experiment [24], 7.10; in experiment [26], 6.68; in experiment [6] it was 4.95. The pIC50 was under 5.00 in experiment [7], 5.05 in experiment [8] and 6.64 in [31].

In the case of `COc1cccc2c1C(=O)c1c(O)c3c(c(O)c1C2=O)C[C@@](O)(C(=O)CO)C[C@@H]3O[C@H]1C[C@H](N)[C@H](O)[C@H](C)O1` [DOXORUBICIN], the pIC50 in experiment [17] was 6.66; in experiment [19], 6.09; in [22], 6.47; in experiment [6], under 6.00; in [7], under 6.00; in [8], under 6.00.

Consider `CC[C@H]1CN2CCc3cc(O)c(OC)cc3[C@@H]2C[C@@H]1C[C@H]1NCCc2c1[nH]c1ccc(O)cc21`, for which the pIC50 in experiment [12] was 6.64; in experiment [13], 6.21; in experiment [14], 6.60; in experiment [15], 6.44; in experiment [17], 6.21; in experiment [18], 6.72. In addition, the pIC50 in experiment [19] was 6.54; in experiment [20], 6.57; in experiment [22], 6.33; in experiment [24] it was 6.66; in experiment [26] it was 6.42; in experiment [6], under 5.00. Moreover, the figures for the pIC50 in [7], in [8] and in experiment [31] were under 5.00, under 5.00 and 6.52, respectively.
